{
  "source": "ChEMBL document CHEMBL4033642",
  "about": "“Design and synthesis of neolamellarin a derivatives targeting heat shock protein 90” (Eur J Med Chem, 2017)",
  "key": {"[1]": {"test_system": "NCI-H1299", "assay": "Antiproliferative activity against human H1299 cells after 48 hrs by resazurin dye-based fluorescence assay", "type": "functional, cell-based", "conditions": "NCI-H1299, 48 h", "how_it_was_run": "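H1299 non-small-cell lung cells, kept subconfluent, passages 3–30, seeded 2000 cells/well; after 24 h exposed to serial concentrations in serum complete medium, 0.1% DMSO final, for 48 h. Resazurin then added, 16 h at 37 °C; fluorescence read at 544 nm excitation/595 nm emission, proportional to viable cells. IC50 from three repeats.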"}, "[2]": {"test_system": "NCI-H1299", "assay": "Antiproliferative activity against human H1299 cells assessed as inhibition of cell viability after […] by resazurin dye-based fluorescence assay", "type": "functional", "how_it_was_run": "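H1299 cells, 2000/well, seeded 24 h, then exposed to serial compound concentrations in serum-containing complete medium for 48 h (DMSO vehicle, 0.1% final). Resazurin (2 mg/mL stock) added, 16 h at 37 °C. Fluorescence read at 544 nm ex / 595 nm em; RFU taken as proportional to living cells.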"}, "[3]": {"target": "T1, Heat shock protein HSP 90-alpha (Homo sapiens, UniProt P07900)", "assay": "Inhibition of FITC-GA binding to N-terminal domain of HSP90alpha (unknown origin) after 5 hrs by fluorescence polarization assay"}, "[4]": {"target": "T1, Heat shock protein HSP 90-alpha", "assay": "Inhibition of HSP90alpha in human H1299 cells assessed as decrease in EGFR levels after 72 hrs by Western blot analysis", "type": "cell-based", "how_it_was_run": "(§1)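 H1299 cells seeded in 15 cm dishes at 8 × 10⁴ cells/mL, 24 h, then treated at 7.5 and 15 µM for 72 h at 37 °C; DMSO-only controls. Lysed on ice 30 min, cleared at 10000 × g, protein by BCA. 25–100 µg run on 10% or 12% SDS-PAGE, blotted to nitrocellulose. Probed with antibodies to CDK2, EGFR, p-EGFR (Tyr1068), AKT, p-AKT, cleaved PARP; β-actin loading control; chemiluminescence; three repeats.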"}, "[5]": {"target": "T1, Heat shock protein HSP 90-alpha", "assay": "Inhibition of HSP90alpha in human H1299 cells assessed as decrease in AKT levels after 72 hrs by Western blot analysis", "type": "cell-based", "how_it_was_run": "as §1"}, "[6]": {"target": "T1, Heat shock protein HSP 90-alpha", "assay": "Inhibition of HSP90alpha in human H1299 cells assessed as decrease in phosphorylation of EGFR after 72 hrs by Western blot analysis", "type": "cell-based", "how_it_was_run": "as §1"}, "[7]": {"target": "T1, Heat shock protein HSP 90-alpha", "assay": "Inhibition of HSP90alpha in human H1299 cells assessed as decrease in phosphorylation of AKT after 72 hrs by Western blot analysis", "type": "cell-based", "how_it_was_run": "as §1"}, "[8]": {"test_system": "NCI-H1299", "assay": "Induction of apoptosis in human H1299 cells assessed as inhibition of expression of CDK2 after 72 hrs by Western blot analysis", "type": "functional, cell-based", "how_it_was_run": "as §1"}, "[9]": {"test_system": "NCI-H1299", "assay": "Induction of apoptosis in human H1299 cells assessed as increase in cleaved PARP levels after 72 hrs by Western blot analysis", "type": "functional, cell-based", "how_it_was_run": "as §1"}},
  "data": [
    {"smiles": "COc1ccc(Cn2cc(-c3ccc(O)cc3)c(-c3ccc(O)cc3)c2)cc1OC", "values": [
      {"measurement": "IC50", "setting": "[1]", "value": 29.2, "unit": "µM"},
      {"measurement": "inhibition", "setting": "[2]", "value": "Dose-dependent effect"}
    ]},
    {"smiles": "COc1ccc(-c2cn(Cc3ccc(O)cc3)cc2-c2ccc(OC)cc2)cc1", "values": [
      {"measurement": "IC50", "setting": "[1]", "value": 20.5, "unit": "µM"}
    ]},
    {"smiles": "COc1ccc(-c2cn(Cc3ccc(O)c(O)c3)cc2-c2ccc(OC)c(OC)c2)cc1OC", "values": [
      {"measurement": "IC50", "setting": "[1]", "value": 23.4, "unit": "µM"}
    ]},
    {"smiles": "COc1ccccc1Cn1cc(-c2ccc(O)c(O)c2)c(-c2ccc(O)c(O)c2)c1", "values": [
      {"measurement": "IC50", "setting": "[1]", "value": 8.6, "unit": "µM"}
    ]},
    {"smiles": "COc1cc(-c2cn(Cc3ccc(O)cc3)cc2-c2cc(OC)c(OC)c(OC)c2)cc(OC)c1OC", "values": [
      {"measurement": "IC50", "setting": "[1]", "value": "> 100", "unit": "µM"}
    ]},
    {"smiles": "COc1ccc(Cn2cc(-c3ccc(O)cc3)c(-c3ccc(O)cc3)c2)cc1", "values": [
      {"measurement": "IC50", "setting": "[1]", "value": 37.3, "unit": "µM"}
    ]},
    {"smiles": "COc1cc(Cn2cc(-c3ccc(O)c(O)c3)c(-c3ccc(O)c(O)c3)c2)cc(OC)c1OC", "values": [
      {"measurement": "IC50", "setting": "[3]", "value": 0.852, "unit": "µM"},
      {"measurement": "IC50", "setting": "[1]", "value": 13.2, "unit": "µM"},
      {"measurement": "inhibition", "setting": "[4]", "value": "Dose-dependent effect"},
      {"measurement": "inhibition", "setting": "[5]", "value": "Dose-dependent effect"},
      {"measurement": "inhibition", "setting": "[6]", "value": "Dose-dependent effect"},
      {"measurement": "inhibition", "setting": "[7]", "value": "Dose-dependent effect"},
      {"measurement": "inhibition", "setting": "[8]", "value": "Dose-dependent effect"},
      {"measurement": "Activity", "setting": "[9]", "value": "Dose-dependent effect"},
      {"measurement": "inhibition", "setting": "[2]", "value": "Dose-dependent effect"}
    ]},
    {"smiles": "COc1ccc(-c2cn(Cc3ccccc3O)cc2-c2ccc(OC)cc2)cc1", "values": [
      {"measurement": "IC50", "setting": "[1]", "value": 20.8, "unit": "µM"}
    ]},
    {"smiles": "COc1ccccc1Cn1cc(-c2ccc(O)cc2)c(-c2ccc(O)cc2)c1", "values": [
      {"measurement": "IC50", "setting": "[1]", "value": 23.1, "unit": "µM"}
    ]},
    {"smiles": "COc1cccc(Cn2cc(-c3ccc(O)cc3)c(-c3ccc(O)cc3)c2)c1", "values": [
      {"measurement": "IC50", "setting": "[1]", "value": 25.3, "unit": "µM"}
    ]},
    {"smiles": "COc1ccc(Cn2cc(-c3ccc(O)cc3)c(-c3ccc(O)cc3)c2)c(OC)c1OC", "values": [
      {"measurement": "IC50", "setting": "[1]", "value": 25.1, "unit": "µM"}
    ]},
    {"smiles": "C=CCNC1=C2C[C@@H](C)C[C@H](OC)[C@H](O)[C@@H](C)/C=C(\\C)[C@H](OC(N)=O)[C@@H](OC)/C=C\\C=C(/C)C(=O)NC(=CC1=O)C2=O", "note": "[TANESPIMYCIN]", "values": [
      {"measurement": "IC50", "setting": "[1]", "value": 0.2, "unit": "µM"}
    ]},
    {"smiles": "COc1ccc(-c2cn(Cc3ccc(O)cc3)cc2-c2ccc(OC)c(OC)c2)cc1OC", "values": [
      {"measurement": "IC50", "setting": "[1]", "value": 30.6, "unit": "µM"}
    ]},
    {"smiles": "COc1ccc(Cn2cc(-c3ccc(O)c(O)c3)c(-c3ccc(O)c(O)c3)c2)cc1OC", "values": [
      {"measurement": "IC50", "setting": "[3]", "value": 0.374, "unit": "µM"},
      {"measurement": "IC50", "setting": "[1]", "value": 10.5, "unit": "µM"},
      {"measurement": "inhibition", "setting": "[4]", "value": "Dose-dependent effect"},
      {"measurement": "inhibition", "setting": "[5]", "value": "Dose-dependent effect"},
      {"measurement": "inhibition", "setting": "[6]", "value": "Dose-dependent effect"},
      {"measurement": "inhibition", "setting": "[7]", "value": "Dose-dependent effect"},
      {"measurement": "inhibition", "setting": "[8]", "value": "Dose-dependent effect"},
      {"measurement": "Activity", "setting": "[9]", "value": "Dose-dependent effect"},
      {"measurement": "inhibition", "setting": "[2]", "value": "Dose-dependent effect"}
    ]},
    {"smiles": "COc1ccc(-c2cn(Cc3ccc(O)c(O)c3)cc2-c2ccc(OC)cc2)cc1", "values": [
      {"measurement": "IC50", "setting": "[1]", "value": 19.1, "unit": "µM"},
      {"measurement": "inhibition", "setting": "[2]", "value": "Dose-dependent effect"}
    ]},
    {"smiles": "COc1cc(-c2cn(Cc3ccc(O)c(O)c3)cc2-c2cc(OC)c(OC)c(OC)c2)cc(OC)c1OC", "values": [
      {"measurement": "IC50", "setting": "[1]", "value": 29.2, "unit": "µM"}
    ]},
    {"smiles": "Oc1ccc(-c2cn(Cc3ccccc3)cc2-c2ccc(O)cc2)cc1", "values": [
      {"measurement": "IC50", "setting": "[1]", "value": 26.9, "unit": "µM"}
    ]},
    {"smiles": "COc1ccc(Cn2cc(-c3ccc(O)c(O)c3)c(-c3ccc(O)c(O)c3)c2)cc1", "values": [
      {"measurement": "IC50", "setting": "[3]", "value": 0.752, "unit": "µM"},
      {"measurement": "IC50", "setting": "[1]", "value": 8.3, "unit": "µM"},
      {"measurement": "inhibition", "setting": "[4]", "value": "Dose-dependent effect"},
      {"measurement": "inhibition", "setting": "[5]", "value": "Dose-dependent effect"},
      {"measurement": "inhibition", "setting": "[6]", "value": "Dose-dependent effect"},
      {"measurement": "inhibition", "setting": "[7]", "value": "Dose-dependent effect"},
      {"measurement": "inhibition", "setting": "[8]", "value": "Dose-dependent effect"},
      {"measurement": "Activity", "setting": "[9]", "value": "Dose-dependent effect"},
      {"measurement": "inhibition", "setting": "[2]", "value": "Dose-dependent effect"}
    ]},
    {"smiles": "COc1ccc(Cn2cc(-c3ccc(O)cc3)c(-c3ccc(O)cc3)c2)c(OC)c1", "values": [
      {"measurement": "IC50", "setting": "[1]", "value": 31.6, "unit": "µM"}
    ]}
  ]
}
